Experimental data published in ChEMBL document CHEMBL1152797, “Design and synthesis of 4-methoxyphenylacetic acid esters as 15-lipoxygenase inhibitors and SAR comparative studies of them” (Bioorg Med Chem, 2009).
The source made the active and inactive calls. No cut-off for these calls is given here.

Tested on: Glycine max
Assay: Inhibition of 15-lipoxygenase form soybean at 200 uM

Activity | SMILES
inactive | C=C1CCc2cc(OC)ccc2C1
inactive | COc1ccc2c(c1)CCC(=O)C2

Target: not listed separately
Assay: Inhibition of human recombinant 15-lipoxygenase b
In short: (§1)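 Human recombinant 15-LO (a or b), expressed in E. coli, at 10 µg/mL final in 50 mM Tris–HCl, pH 7.2. Linoleic acid substrate at 134 µM final, 20 ± 1 °C, compounds in DMSO (1% final). Absorbance read at 234 nm over 60–120 s against an inhibitor-plus-substrate blank. Triplicates, at least six controls; IC50 interpolated linearly near 50% activity.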

IC50 [µM] | SMILES
11.7 | CCCCCOC(=O)Cc1ccc(OC)cc1
63.2 | CCOC(=O)Cc1ccc(OC)cc1

Target: not listed separately
Assay: Inhibition of 15-lipoxygenase form soybean
Set-up: species or system Glycine max

SMILES | IC50 [µM]
CCC(C)OC(=O)Cc1ccc(OC)cc1 (centres undefined) | 35.7
COc1ccc(CC(=O)OC(C)(C)C)cc1 | 38.7
C=CCc1ccc(OC)cc1 [ESTRAGOLE] | 64.1
C=CCc1ccc(OC)c(OC)c1 [METHYLEUGENOL] | 96.1
CCCCOC(=O)Cc1ccc(OC)cc1 | 3.8
CCCCCOC(=O)Cc1ccc(OC)cc1 | 1.9
C=CCc1ccc(O)c(OC)c1 [EUGENOL] | 38.2
COc1ccc(CC(=O)OCC(C)C)cc1 | 88.1
CCCCCCOC(=O)Cc1ccc(OC)cc1 | 35

Now from value to compound:

IC50 [µM] | SMILES
33 | CCC(=O)Cc1ccc(OC)cc1
56.5 | COc1ccc(CC(=O)OC2CCCC2)cc1
145 | C=C(CC)Cc1ccc(OC)cc1
32 | CCOC(=O)Cc1ccc(OC)cc1
56.2 | COC(=O)Cc1ccc(OC)cc1
64 | COc1ccc(CC(=O)OC2CCCCC2)cc1
11.6 | CCCOC(=O)Cc1ccc(OC)cc1
34.4 | COc1ccc(CC(=O)OC(C)C)cc1
137 | C=C(C)Cc1ccc(OC)cc1

Target: not listed separately
Assay: Inhibition of human recombinant 15-lipoxygenase a
In short: as §1

IC50 [µM] | SMILES
30.9 | CCCCCOC(=O)Cc1ccc(OC)cc1
56.7 | CCOC(=O)Cc1ccc(OC)cc1
